{
  "source": "ChEMBL document CHEMBL1151761",
  "about": "“Radiohalogenated prostate-specific membrane antigen (PSMA)-based ureas as imaging agents for prostate cancer” (J Med Chem, 2008)",
  "format_in_all_cases": "ADME, organism-based",
  "key": {"[1]": {"experiment": "Ratio of drug level in PC3 PIP tumor to PC3 flu tumor of human PSMA expressing PC3 PIP and PSMA deficient human PC3 flu cells xenografted SCID mouse at 2 uCi, iv after 60 mins", "conditions": "in vivo, 1 h", "in_short": "(§1)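 Male SCID mice carried subcutaneous PSMA+ PC-3 PIP (left shoulder) and PC-3 flu (right shoulder) xenografts, 1-5 × 10^6 cells in HBSS, and were used at 3-5 mm tumor diameter. Tail-vein injection of 2 µCi radioligand; four mice per time point, killed by cervical dislocation. %ID/g from a standard dilution of the dose, decay-corrected, mean ± SD; PIP tumor:organ ratios.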"}, "[2]": {"experiment": "Ratio of drug level in PC3 PIP tumor to PC3 flu tumor of human PSMA expressing PC3 PIP and PSMA deficient human PC3 flu cells xenografted SCID mouse at 2 uCi, iv after 2 hrs", "conditions": "in vivo", "in_short": "as §1"}, "[3]": {"experiment": "Ratio of drug level in PC3 PIP tumor to PC3 flu tumor of human PSMA expressing PC3 PIP and PSMA deficient human PC3 flu cells xenografted SCID mouse at 2 uCi, iv after 5 hrs", "conditions": "in vivo", "in_short": "as §1"}, "[4]": {"tested_on": "Liver", "experiment": "Biodistribution in liver of PSMA expressing human PC3 PIP and PSMA deficient human PC3 flu cells xenografted SCID mouse at 2 uCi, iv after 60 mins", "conditions": "in vivo, 1 h"}, "[5]": {"tested_on": "Pancreas", "experiment": "Biodistribution in pancreas of PSMA expressing human PC3 PIP and PSMA deficient human PC3 flu cells xenografted SCID mouse at 2 uCi, iv after 60 mins", "conditions": "in vivo, 1 h"}, "[6]": {"tested_on": "Muscle tissue", "experiment": "Biodistribution in muscle of PSMA expressing human PC3 PIP and PSMA deficient human PC3 flu cells xenografted SCID mouse at 2 uCi, iv after 60 mins", "conditions": "in vivo, 1 h"}, "[7]": {"experiment": "Biodistribution in PC3 PIP tumor of PSMA expressing human PC3 PIP and PSMA deficient human PC3 flu cells xenografted SCID mouse at 2 uCi, iv after 60 mins", "conditions": "in vivo, 1 h"}, "[8]": {"tested_on": "Liver", "experiment": "Biodistribution in liver of PSMA expressing human PC3 PIP and PSMA deficient human PC3 flu cells xenografted SCID mouse at 2 uCi, iv after 2 hrs", "conditions": "in vivo"}, "[9]": {"experiment": "Biodistribution in small intestine of PSMA expressing human PC3 PIP and PSMA deficient human PC3 flu cells xenografted SCID mouse at 2 uCi, iv after 2 hrs", "conditions": "in vivo", "in_short": "as §1"}, "[10]": {"tested_on": "Urinary bladder", "experiment": "Biodistribution in bladder of PSMA expressing human PC3 PIP and PSMA deficient human PC3 flu cells xenografted SCID mouse at 2 uCi, iv after 2 hrs", "conditions": "in vivo"}, "[11]": {"tested_on": "Stomach", "experiment": "Biodistribution in stomach of PSMA expressing human PC3 PIP and PSMA deficient human PC3 flu cells xenografted SCID mouse at 2 uCi, iv after 5 hrs", "conditions": "in vivo"}, "[12]": {"tested_on": "Pancreas", "experiment": "Biodistribution in pancreas of PSMA expressing human PC3 PIP and PSMA deficient human PC3 flu cells xenografted SCID mouse at 2 uCi, iv after 5 hrs", "conditions": "in vivo"}, "[13]": {"tested_on": "Spleen", "experiment": "Biodistribution in spleen of PSMA expressing human PC3 PIP and PSMA deficient human PC3 flu cells xenografted SCID mouse at 2 uCi, iv after 5 hrs", "conditions": "in vivo"}, "[14]": {"experiment": "Ratio of drug level in tumor to pancreas of human PSMA expressing PC3 PIP and PSMA deficient human PC3 flu cells xenografted SCID mouse at 2 uCi, iv after 30 mins", "conditions": "in vivo, 0.5 h", "in_short": "as §1"}, "[15]": {"experiment": "Ratio of drug level in tumor to kidney of human PSMA expressing PC3 PIP and PSMA deficient human PC3 flu cells xenografted SCID mouse at 2 uCi, iv after 30 mins", "conditions": "in vivo, 0.5 h", "in_short": "as §1"}, "[16]": {"experiment": "Ratio of drug level in tumor to blood of human PSMA expressing PC3 PIP and PSMA deficient human PC3 flu cells xenografted SCID mouse at 2 uCi, iv after 60 mins", "in_short": "(§2)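 Male SCID mice carried subcutaneous xenografts of PSMA+ PC-3 PIP cells behind the left shoulder and PSMA− PC-3 flu cells behind the right (1–5 × 10^6 cells in HBSS), used at a tumour diameter of 3–5 mm. Each mouse received 2 μCi of radioiodinated tracer via the tail vein. Tissues were harvested at each time point for %ID/g against a standard dilution of the dose, decay-corrected. Ratios are PIP tumour:organ.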"}, "[17]": {"experiment": "Ratio of drug level in tumor to heart of human PSMA expressing PC3 PIP and PSMA deficient human PC3 flu cells xenografted SCID mouse at 2 uCi, iv after 60 mins", "conditions": "in vivo, 1 h", "in_short": "as §1"}, "[18]": {"experiment": "Ratio of drug level in tumor to bladder of human PSMA expressing PC3 PIP and PSMA deficient human PC3 flu cells xenografted SCID mouse at 2 uCi, iv after 60 mins", "conditions": "in vivo, 1 h", "in_short": "as §1"}, "[19]": {"experiment": "Ratio of drug level in tumor to heart of human PSMA expressing PC3 PIP and PSMA deficient human PC3 flu cells xenografted SCID mouse at 2 uCi, iv after 2 hrs", "conditions": "in vivo", "in_short": "as §1"}, "[20]": {"experiment": "Ratio of drug level in tumor to pancreas of human PSMA expressing PC3 PIP and PSMA deficient human PC3 flu cells xenografted SCID mouse at 2 uCi, iv after 2 hrs", "conditions": "in vivo", "in_short": "as §1"}, "[21]": {"experiment": "Ratio of drug level in tumor to kidney of human PSMA expressing PC3 PIP and PSMA deficient human PC3 flu cells xenografted SCID mouse at 2 uCi, iv after 2 hrs", "conditions": "in vivo", "in_short": "as §1"}, "[22]": {"experiment": "Ratio of drug level in tumor to small intestine of human PSMA expressing PC3 PIP and PSMA deficient human PC3 flu cells xenografted SCID mouse at 2 uCi, iv after 2 hrs", "conditions": "in vivo", "in_short": "(§3)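 Male SCID mice carried subcutaneous xenografts: PSMA+ PC-3 PIP behind the left shoulder and PSMA− PC-3 flu behind the right, 1–5 × 10^6 cells in HBSS. Mice were used at 3–5 mm tumor diameter. 2 μCi was given by tail vein, and 4 mice per time point were killed by cervical dislocation. %ID/g came from a standard dilution of the dose, decay-corrected. Ratio is PIP tumor %ID/g to organ %ID/g.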"}, "[23]": {"experiment": "Ratio of drug level in tumor to bladder of human PSMA expressing PC3 PIP and PSMA deficient human PC3 flu cells xenografted SCID mouse at 2 uCi, iv after 2 hrs", "conditions": "in vivo", "in_short": "as §1"}, "[24]": {"experiment": "Ratio of drug level in tumor to blood of human PSMA expressing PC3 PIP and PSMA deficient human PC3 flu cells xenografted SCID mouse at 2 uCi, iv after 5 hrs", "in_short": "as §2"}, "[25]": {"experiment": "Ratio of drug level in tumor to spleen of human PSMA expressing PC3 PIP and PSMA deficient human PC3 flu cells xenografted SCID mouse at 2 uCi, iv after 5 hrs", "conditions": "in vivo", "in_short": "as §3"}, "[26]": {"experiment": "Ratio of drug level in tumor to small intestine of human PSMA expressing PC3 PIP and PSMA deficient human PC3 flu cells xenografted SCID mouse at 2 uCi, iv after 5 hrs", "conditions": "in vivo", "in_short": "as §3"}, "[27]": {"experiment": "Ratio of drug level in tumor to bladder of human PSMA expressing PC3 PIP and PSMA deficient human PC3 flu cells xenografted SCID mouse at 2 uCi, iv after 5 hrs", "conditions": "in vivo", "in_short": "as §1"}, "[28]": {"tested_on": "Stomach", "experiment": "Biodistribution in stomach of PSMA expressing human PC3 PIP and PSMA deficient human PC3 flu cells xenografted SCID mouse at 2 uCi, iv after 30 mins", "conditions": "in vivo, 0.5 h"}},
  "data": [
    {"smiles": "O=C(O)CC[C@H](NC(=O)N[C@@H](CCCCNC(=O)c1ccc([18F])cc1)C(=O)O)C(=O)O", "values": [
      {"measurement": "Ratio", "setting": "[1]", "value": 21},
      {"measurement": "Ratio", "setting": "[2]", "value": 15},
      {"measurement": "Ratio", "setting": "[3]", "value": 35},
      {"measurement": "Drug uptake", "setting": "[4]", "value": 5.8, "unit": "% ID/g"},
      {"measurement": "Drug uptake", "setting": "[5]", "value": 0.3, "unit": "% ID/g"},
      {"measurement": "Drug uptake", "setting": "[6]", "value": 0.5, "unit": "% ID/g"},
      {"measurement": "Drug uptake", "setting": "[7]", "value": 6.4, "unit": "% ID/g"},
      {"measurement": "Drug uptake", "setting": "[8]", "value": 11.7, "unit": "% ID/g"},
      {"measurement": "Drug uptake", "setting": "[9]", "value": 0.3, "unit": "% ID/g"},
      {"measurement": "Drug uptake", "setting": "[10]", "value": 11, "unit": "% ID/g"},
      {"measurement": "Drug uptake", "setting": "[11]", "value": 0.04, "unit": "% ID/g"},
      {"measurement": "Drug uptake", "setting": "[12]", "value": 0.05, "unit": "% ID/g"},
      {"measurement": "Drug uptake", "setting": "[13]", "value": 1, "unit": "% ID/g"},
      {"measurement": "Ratio", "setting": "[14]", "value": 11},
      {"measurement": "Ratio", "setting": "[15]", "value": 0.1},
      {"measurement": "Kp at 1 h", "setting": "[16]", "value": 9},
      {"measurement": "Ratio", "setting": "[17]", "value": 35},
      {"measurement": "Ratio", "setting": "[18]", "value": 0.4},
      {"measurement": "Ratio", "setting": "[19]", "value": 25},
      {"measurement": "Ratio", "setting": "[20]", "value": 25},
      {"measurement": "Ratio", "setting": "[21]", "value": 0.1},
      {"measurement": "Ratio", "setting": "[22]", "value": 12},
      {"measurement": "Ratio", "setting": "[23]", "value": 0.3},
      {"measurement": "Kp at 5 h", "setting": "[24]", "value": 117},
      {"measurement": "Ratio", "setting": "[25]", "value": 3.5},
      {"measurement": "Ratio", "setting": "[26]", "value": 35},
      {"measurement": "Ratio", "setting": "[27]", "value": 0.7},
      {"measurement": "Drug uptake", "setting": "[28]", "value": 0.8, "unit": "% ID/g"}
    ]}
  ]
}
